Converted amounts (≈) assume the structure as drawn.
Experiments:
J774 = experiment: Cytotoxicity against mouse J774 cells after 24 hrs by resazurin assay; type: cell-based; details: J774, 24 h
How it was run: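 J774 macrophages grown to confluence at 37 °C in 5% CO2, then seeded at 1 × 10^5 cells/mL and allowed 24 h to adhere. Resazurin added for 6 h; fluorescence read at 530 nm excitation, 590 nm emission.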

[1] = test system: Mycobacterium tuberculosis; experiment: Antimycobacterial activity against Mycobacterium tuberculosis H37Rv after 7 days by resazurine microtiter assay; type: functional; details: 168 h
How it was run: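 M. tuberculosis broth microdilution (REMA). Compounds dissolved as DMSO stocks and diluted in Middlebrook 7H9 broth with OADC enrichment. Culture and compounds combined in 96-well plates, in triplicate, incubated 7 days at 37 °C. Resazurin then added; fluorescence read at 530 nm excitation, 590 nm emission. Isoniazid run on every plate as standard.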

[2] = Selectivity index, ratio of IC50 for mouse J774 cells to MIC for Mycobacterium tuberculosis H37Rv; type: functional

Question: Which IC50 (J774) does the source give for `S=C(N/N=C(/C(=N/NC(=S)Nc1ccccc1)c1ccccc1)c1ccccc1)Nc1ccccc1` here?
Answer: Its IC50 is 2460 µM.

Question: And the MIC [1]?
Answer: The MIC was 49.1 µM (≈ 25 µg/mL).

Question: What about the “Selectivity Index” value [2] of the same compound?
Answer: The value was 50.

Question: What does the source list for `O=C(N/N=C(/C(=N/NC(=O)c1ccncc1)c1ccccc1)c1ccccc1)c1ccncc1`?
Answer: IC50 (J774): 349 µM; MIC [1]: 27.9 µM (≈ 12.5 µg/mL); Selectivity Index [2]: 12.5

Question: With `O=C(N/N=C/c1ccccn1)c1ccccc1O` as the compound, how does the IC50 (J774) read?
Answer: Its IC50 is 1300 µM.

Question: And the MIC [1]?
Answer: The MIC was ≥ 1040 µM.

Question: And the “Selectivity Index” value [2]?
Answer: The value was “<=1.25”.

Question: With `C/C(=N\NC(=S)N1CCCCCC1)c1ccccn1` as the compound, how does the IC50 (J774) read?
Answer: Its IC50 is 4520 µM.

Question: And the MIC [1]?
Answer: Its MIC is ≥ 181 µM.

Question: What about the “Selectivity Index” value [2] of the same compound?
Answer: The value was “<=25”.

Question: Which MIC [1] does the source give for `C/C(=N\NC(=S)Nc1ccccc1)c1ccccn1` here?
Answer: Its MIC is 57.7 µM (≈ 15.6 µg/mL).

Question: With `O=C(N/N=C/c1ccccc1O)c1ccccc1O` as the compound, how does the IC50 (J774) read?
Answer: Its IC50 is 1220 µM.

Question: And the MIC [1]?
Answer: The MIC was 122 µM (≈ 31.3 µg/mL).

Question: And the “Selectivity Index” value [2]?
Answer: Its value is 10.

Question: For `C/C(=N\NC(N)=S)c1ccccn1`, which MIC [1] is on record?
Answer: The MIC was 161 µM (≈ 31.3 µg/mL).

Question: Which MIC [1] does the source give for `CNC(=S)N/N=C(\C)c1ccccn1` here?
Answer: The MIC was 37.5 µM (≈ 7.8 µg/mL).

Question: Which results are given for `CCNC(=S)N/N=C(\C)c1ccccn1`?
Answer: IC50 (J774): 2810 µM; MIC [1]: 14.1 µM (≈ 3.13 µg/mL); Selectivity Index [2]: 200
